# Data reported in ChEMBL document CHEMBL4017509, “A Dual Modulator of Farnesoid X Receptor and Soluble Epoxide Hydrolase To Counter Nonalcoholic Steatohepatitis” (J Med Chem, 2017).
# The source made the active and inactive calls. The rule behind the calls is not given here.
# Tests used:
# Liver = test: Drug metabolism in Sprague-Dawley rat liver microsomes assessed as 4-tert-butyl-N-(2-chloro-4-(methylsulfonamido)benzyl)-2-hydroxybenzamide formation at 10 uM preincubated with NADPH regenerating system for 5 mins followed by addition of liver microsomes by LC-MS/MS method; type: ADME, microsome
# [1] = biological target: T1, Bifunctional epoxide hydrolase 2 (Homo sapiens) (UniProt P34913); test: Inhibition of sEH in human HuT-78 cells assessed as reduction in Pam3CSK4-stimulated TNFalpha release preincubated for 24 hrs followed by Pam3CSK4 addition measured after 18 hrs by ELISA; type: cell-based
# T1 sequence (whole entry): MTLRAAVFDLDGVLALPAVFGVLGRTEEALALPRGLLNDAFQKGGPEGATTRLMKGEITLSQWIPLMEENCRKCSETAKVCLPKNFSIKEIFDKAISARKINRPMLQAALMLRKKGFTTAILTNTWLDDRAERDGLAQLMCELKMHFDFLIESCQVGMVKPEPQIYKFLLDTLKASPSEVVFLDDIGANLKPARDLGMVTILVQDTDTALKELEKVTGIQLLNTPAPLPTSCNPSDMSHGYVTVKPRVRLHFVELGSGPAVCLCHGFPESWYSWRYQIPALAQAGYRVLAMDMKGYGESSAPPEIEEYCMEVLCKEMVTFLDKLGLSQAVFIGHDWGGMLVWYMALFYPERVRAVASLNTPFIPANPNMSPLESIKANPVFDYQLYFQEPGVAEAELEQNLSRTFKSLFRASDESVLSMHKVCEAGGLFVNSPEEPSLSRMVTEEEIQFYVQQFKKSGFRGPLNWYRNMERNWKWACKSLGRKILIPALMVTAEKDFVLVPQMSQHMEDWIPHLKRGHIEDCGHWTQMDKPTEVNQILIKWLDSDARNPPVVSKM
# In short: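 HuT-78 cells in RPMI 1640 with 10% heat-inactivated FCS, 2.0 × 10^6 cells/well, exposed to compound (0.1% DMSO) for 24 h; medium then replaced with fresh compound plus Pam3CSK4 20 ng/mL for 18 h; supernatant TNFα measured by ELISA (absorbance 450 nm); each concentration repeated independently at least three times.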
# [2] = Half life in C57BL/6JRj mouse at 10 mg/kg, po measured up to 480 mins post dose by LC-MS analysis; type: ADME, organism-based; conditions: in vivo
# In short: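 Male C57BL/6JRj mice (23−26 g), six dosed once orally at 10 mg/kg in water with 1% HPMC/Tween 80 (99:1), three vehicle. Tail-vein blood (20 μL) at 15, 30, 60, 120, 240 and 480 min, last by retro-orbital puncture. Blood spiked, acetonitrile precipitation with griseofulvin internal standard, LC−MS on phenyl-hexyl column. Noncompartmental PK analysis.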
# [3] = biological target: G-protein coupled bile acid receptor 1 (Homo sapiens) (UniProt Q8TDU6); test: Agonist activity at TGR5 (unknown origin) at 10 uM
# [4] = biological target: T2, Bile acid receptor (Homo sapiens) (UniProt Q96RI1); test: Transactivation of FXR in human HepG2 cells assessed as BSEP mRNA expression at 1 uM after 8 to 16 hrs by SYBR green based qRT-PCR analysis relative to DMSO control; type: cell-based
# T2 sequence (whole entry): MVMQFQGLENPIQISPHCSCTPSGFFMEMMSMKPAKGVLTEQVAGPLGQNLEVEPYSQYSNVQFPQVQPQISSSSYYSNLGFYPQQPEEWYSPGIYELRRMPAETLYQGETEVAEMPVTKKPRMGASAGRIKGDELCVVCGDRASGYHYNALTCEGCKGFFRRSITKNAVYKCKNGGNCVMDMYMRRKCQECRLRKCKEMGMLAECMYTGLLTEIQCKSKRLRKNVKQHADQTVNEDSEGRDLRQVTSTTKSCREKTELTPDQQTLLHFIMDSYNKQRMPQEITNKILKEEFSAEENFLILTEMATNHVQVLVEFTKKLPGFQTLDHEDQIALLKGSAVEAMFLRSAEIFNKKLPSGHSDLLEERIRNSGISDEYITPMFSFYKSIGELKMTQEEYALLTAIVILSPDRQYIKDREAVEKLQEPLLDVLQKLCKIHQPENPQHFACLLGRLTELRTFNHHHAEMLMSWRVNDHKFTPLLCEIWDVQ
# In short: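 HepG2 cells incubated with test compound (0.1 and 1 μM) or 0.1% DMSO for 8 or 16 h, washed in cold PBS, RNA extracted; target mRNA by SYBR Green qRT-PCR, duplicate samples, ≥4 independent experiments; comparative ΔΔCt with GAPDH reference, vehicle set as 100%.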
# [5] = biological target: Oxysterols receptor LXR-beta (Homo sapiens) (UniProt P55055); test: Transactivation of human GAL4-fused LXRbeta ligand binding domain expressed in […] cells at 10 uM after 12 to 14 hrs by dual-glo luciferase reporter gene assay; type: cell-based
# In short: (§1)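 HEK293T cells in DMEM/10% FCS, Opti-MEM before Lipofectamine LTX transfection with pFR-Luc reporter, pRL-SV40 and pFA-CMV GAL4–LBD plasmid. 5 h later compound in 0.1% DMSO, Opti-MEM, overnight (12−14 h). Dual luciferase; firefly/renilla ×1000 = RLU, fold over DMSO control; triplicates, ≥3 independent repeats.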
# [6] = biological target: Nuclear receptor subfamily 1 group I member 2 (Homo sapiens, UniProt O75469); test: Transactivation of human GAL4-fused PXR ligand binding domain expressed in […] cells at 10 uM after 12 to 14 hrs by dual-glo luciferase reporter gene assay; type: cell-based; in short: as §1
# [7] = biological target: T3, Peroxisome proliferator-activated receptor gamma (Homo sapiens) (UniProt P37231); test: Transactivation of PPARgamma in human HepG2 cells assessed as CD36 mRNA expression at 10 uM after 8 to 16 hrs by SYBR green based qRT-PCR analysis relative to DMSO control; type: cell-based
# T3 sequence (whole entry): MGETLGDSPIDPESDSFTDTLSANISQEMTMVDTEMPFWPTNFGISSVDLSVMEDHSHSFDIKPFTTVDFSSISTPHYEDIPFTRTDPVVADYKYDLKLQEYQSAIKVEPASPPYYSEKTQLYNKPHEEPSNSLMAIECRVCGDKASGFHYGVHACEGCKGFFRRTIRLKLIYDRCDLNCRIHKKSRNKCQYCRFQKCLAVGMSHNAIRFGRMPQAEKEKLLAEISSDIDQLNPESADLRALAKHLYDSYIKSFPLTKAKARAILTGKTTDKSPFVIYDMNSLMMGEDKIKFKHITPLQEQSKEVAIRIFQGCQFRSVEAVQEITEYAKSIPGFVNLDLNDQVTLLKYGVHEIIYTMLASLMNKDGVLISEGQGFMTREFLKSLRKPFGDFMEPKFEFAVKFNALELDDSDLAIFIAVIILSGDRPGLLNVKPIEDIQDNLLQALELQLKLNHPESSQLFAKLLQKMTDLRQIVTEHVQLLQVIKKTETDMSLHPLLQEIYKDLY
# In short: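 HepG2 cells treated 8 or 16 h with compound or 0.1% DMSO, washed in cold PBS, RNA extracted; SYBR Green qRT-PCR in duplicate, ≥4 independent experiments (n = 3 for CD36/FAM3A). ΔΔCt method with GAPDH reference; expression as % of vehicle (100%). Pioglitazone 1 μM used as positive control for the PPARγ genes.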
# Chain of Nuclear receptor subfamily 1 group I member 2 (O75469 whole entry, the tested form may be a part): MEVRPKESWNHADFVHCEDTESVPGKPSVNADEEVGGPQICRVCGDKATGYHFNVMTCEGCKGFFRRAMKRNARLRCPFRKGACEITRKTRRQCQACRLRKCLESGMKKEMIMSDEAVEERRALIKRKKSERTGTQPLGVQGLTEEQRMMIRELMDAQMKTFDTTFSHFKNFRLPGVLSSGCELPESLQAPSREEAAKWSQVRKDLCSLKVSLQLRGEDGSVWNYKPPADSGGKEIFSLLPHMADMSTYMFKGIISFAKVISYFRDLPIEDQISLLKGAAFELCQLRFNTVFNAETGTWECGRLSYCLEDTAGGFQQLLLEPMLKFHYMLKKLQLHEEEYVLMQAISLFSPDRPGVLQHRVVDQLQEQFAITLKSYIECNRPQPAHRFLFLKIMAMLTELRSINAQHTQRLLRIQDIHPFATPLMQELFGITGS
# Chain of G-protein coupled bile acid receptor 1 (Homo sapiens) (Q8TDU6 whole entry): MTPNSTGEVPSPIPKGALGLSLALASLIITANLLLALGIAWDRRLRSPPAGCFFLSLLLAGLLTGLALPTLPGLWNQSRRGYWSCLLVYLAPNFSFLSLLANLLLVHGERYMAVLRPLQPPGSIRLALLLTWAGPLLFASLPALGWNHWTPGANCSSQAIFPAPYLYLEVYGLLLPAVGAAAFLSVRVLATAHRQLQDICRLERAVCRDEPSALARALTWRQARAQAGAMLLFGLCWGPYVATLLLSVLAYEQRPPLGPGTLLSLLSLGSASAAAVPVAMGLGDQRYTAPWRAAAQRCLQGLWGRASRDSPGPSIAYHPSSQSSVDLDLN
# Chain of Oxysterols receptor LXR-beta (Homo sapiens) (P55055 whole entry, the tested form may be a part): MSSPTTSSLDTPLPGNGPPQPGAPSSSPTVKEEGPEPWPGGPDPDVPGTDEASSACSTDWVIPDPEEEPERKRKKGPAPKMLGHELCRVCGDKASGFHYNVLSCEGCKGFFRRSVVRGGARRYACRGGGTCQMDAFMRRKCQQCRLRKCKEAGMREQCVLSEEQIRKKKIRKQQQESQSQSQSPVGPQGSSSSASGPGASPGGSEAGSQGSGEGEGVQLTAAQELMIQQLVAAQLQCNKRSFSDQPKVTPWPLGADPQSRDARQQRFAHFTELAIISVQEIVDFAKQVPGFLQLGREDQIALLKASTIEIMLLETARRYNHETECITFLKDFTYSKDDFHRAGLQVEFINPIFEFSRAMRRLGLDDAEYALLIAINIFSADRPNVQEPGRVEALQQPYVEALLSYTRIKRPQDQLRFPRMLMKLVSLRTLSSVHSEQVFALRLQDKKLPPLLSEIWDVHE
smiles,measurement,setting,value
CC(C)(C)c1ccc(C(=O)NCc2ccc(NS(C)(=O)=O)cc2Cl)cc1,Drug metabolism,Liver,Metabolite_Notdetected
same,inhibition,[1],Active
same,half-life,[2],42 min
same,Activity,[3],inactive
same,Activity,[4],222%
same,Activity,[5],inactive
same,Activity,[6],Not Active
same,Activity,[7],129%
